Source: publication PMC9401589 (Chembiochem, 2022)
Entries after “also recorded” stand apart in the source; their conditions may differ. Where two headings read alike, the source gives them in different places.

Tests used:
[1] = test system: Anabaena variabilis ATCC 29413; assay: Bioactivity assay: growth of A. variabilis in presence of compound; type: cell-based; conditions: for growth inhibition / bioactivity towards A. variabilis: 4 days of cultivation; for cell density (chlorophyll a content) compared to control: 250 μM, four-day cultivation; for concentration at which an effect on growth was visible: after 4 days of cultivation, tested 5-250 µM
How it was run: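 A. variabilis cultured in suspension with test compound at 250 μM for four days. Chlorophyll a content was then measured as the indicator of cell density and compared with untreated control cultures. Cultures were also inspected visually for growth.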

A. thaliana seedlings = assay: Seedling growth of A. thaliana; type: in vivo, Arabidopsis thaliana; conditions: 7 days after germination, compared to control
How it was run: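 A. thaliana seedlings were grown with or without test compound and scored 7 days after germination for seedling morphology and root length (n≥18 seedlings). Each treatment was compared with the control by unpaired t-test.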

[2] = test system: DAHP accumulation in A. variabilis cells; assay: DAHP accumulation in treated A. variabilis cells; type: cell-based, Anabaena variabilis; conditions: 250 μM, after 5 h of cultivation
How it was run: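 Anabaena variabilis cells were cultivated for 5 h with 250 μM test compound, alongside untreated control cells. Treated cells were then examined for intracellular DAHP accumulation as an in vivo sign of DHQS inhibition in the shikimate pathway.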

A. variabilis = assay: Uptake assay: decrease of compound in supernatant of A. variabilis cultures; type: cell-based, Anabaena variabilis; conditions: 250 μM applied; for change of compound amount in supernatant: over 48 h
[3] = Quantification of compound in plant material via GC-MS; type: in vivo, Arabidopsis thaliana
[4] = target: T1, dehydroquinate synthase of Arabidopsis thaliana (AtDHQS) (Arabidopsis thaliana, UniProt Q8VYV7); assay: DHQS activity assay; type: biochemical
T1 sequence (Q8VYV7 59-442): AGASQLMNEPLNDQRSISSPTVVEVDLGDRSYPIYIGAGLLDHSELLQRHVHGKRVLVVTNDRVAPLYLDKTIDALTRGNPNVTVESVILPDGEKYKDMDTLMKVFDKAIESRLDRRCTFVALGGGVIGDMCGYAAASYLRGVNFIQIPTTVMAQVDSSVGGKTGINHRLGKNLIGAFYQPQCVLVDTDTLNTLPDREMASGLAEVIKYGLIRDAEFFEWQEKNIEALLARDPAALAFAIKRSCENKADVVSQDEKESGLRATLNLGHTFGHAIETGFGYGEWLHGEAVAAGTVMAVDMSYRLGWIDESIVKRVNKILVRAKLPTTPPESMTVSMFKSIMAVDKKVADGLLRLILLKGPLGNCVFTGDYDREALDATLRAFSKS

fish = fish ref 2, 4; cited from earlier work
[5] = target: T2, DHQS from A. variabilis (AvDHQS) (Trichormus variabilis, UniProt Q3M4V2); assay: DHQS activity assay with A. variabilis enzyme; type: biochemical, Anabaena variabilis
T2 sequence (Q3M4V2 1-363): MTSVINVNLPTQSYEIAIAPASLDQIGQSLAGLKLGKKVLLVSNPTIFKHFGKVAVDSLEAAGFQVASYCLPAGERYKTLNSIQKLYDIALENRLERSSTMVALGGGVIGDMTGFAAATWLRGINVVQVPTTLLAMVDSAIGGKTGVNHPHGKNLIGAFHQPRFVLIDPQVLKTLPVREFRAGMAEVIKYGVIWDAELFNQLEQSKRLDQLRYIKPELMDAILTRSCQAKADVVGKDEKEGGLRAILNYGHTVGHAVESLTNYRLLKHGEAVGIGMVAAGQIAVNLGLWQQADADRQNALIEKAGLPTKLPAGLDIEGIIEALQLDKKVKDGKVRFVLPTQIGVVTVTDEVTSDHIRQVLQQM

SMILES	growth inhibition / bioactivity towards A. variabilis [1]	effect on seedling growth / root length (A. thaliana seedlings)	DAHP accumulation [2]	change of compound amount in supernatant (A. variabilis)	cell density (chlorophyll a content) compared to control [1]	concentration at which an effect on growth was visible [1] [µM]	also measured
C[C@@H](O)[C@H](F)[C@@H](O)[C@H](O)C(=O)CO [5,7dd5FIh (3)]	nor in growth inhibition	no statistical significant differences	only very small amounts; also recorded: neither result in DAHP accumulation	depletion	–	–	–
O=C(CO)[C@@H](O)[C@H](O)[C@H](O)[C@H](O)CF [7d7FSh (2)]	inhibited growth	significantly affected the growth and morphology; also recorded: inhibited growth	significantly higher amounts; also recorded: significantly elevated compared to 7dSh (1)	best among all tested compounds	significantly reduced	100	medium concentration leading to saturation of intracellular accumulation ([3]; 7 d old seedlings): 130 µM; accumulation / import into Arabidopsis seedlings ([3]; seedlings germinated on media with 7d7FSh (130 or 260 µM)): comparable range to 7dSh (1); initially applied compound retrieved in the supernatant (A. variabilis; after 24 h): none; IC50 [4]: 200 µM
C[C@@H]1O[C@](O)(CO)[C@@H](O)[C@H](O)[C@H]1O [7dGh (5)]	nor inhibitory impact on cell growth	no statistical significant differences	only very small amounts; also recorded: neither DAHP accumulation	slight decrease; also recorded: small decrease	–	–	relative activity in relation to 7dSh (1) (ratio of IC50 values) ([4]; IC50 7dSh : IC50 derivative, same enzyme series): ≈ 0.3
C[C@@H](O)[C@@H](O)[C@@H](O)[C@H](O)C(=O)CO [7dSh (1), 7‐deoxy‐sedoheptulose]	–	significantly affected the growth and morphology	significantly higher amounts	–	significantly reduced	5	cytotoxic effects (fish): little; amount of initially applied substance detected in the supernatant (A. variabilis; after 48 h, ESI-MS): about 50%; IC50 [5]: 23.3 µM; IC50 ([4]; IC50, AtDHQS, series [b] enzyme preparation): 85.5 µM; IC50 ([4]; IC50-value against isolated AtDHQS enzyme, range over both enzyme preparations): 85.5 to 144 µM; IC50 ([4]; IC50 of AtDHQS, approximate, as printed in discussion): ~100 µM
O=C(CO)[C@@H](O)[C@H](O)[C@H](O)[C@H](O)CO [Sedoheptulose, reference compound]	–	–	–	–	–	–	inhibitory effect on AtDHQS [4]: no inhibitory effect; IC50 ([4]; AtDHQS, series [a] enzyme preparation, 2.5 µM substrate, 2 nM enzyme, 29 °C): > 1000 µM
